{
  "source": "paper PMC12393906",
  "about": "(Molecular Therapy, 2025)",
  "key": {"Recombinant human ERO1α": {"biological_target": "T1, Recombinant human ERO1α (Homo sapiens, UniProt Q96HE7)", "T1 sequence (Q96HE7 24-468)": "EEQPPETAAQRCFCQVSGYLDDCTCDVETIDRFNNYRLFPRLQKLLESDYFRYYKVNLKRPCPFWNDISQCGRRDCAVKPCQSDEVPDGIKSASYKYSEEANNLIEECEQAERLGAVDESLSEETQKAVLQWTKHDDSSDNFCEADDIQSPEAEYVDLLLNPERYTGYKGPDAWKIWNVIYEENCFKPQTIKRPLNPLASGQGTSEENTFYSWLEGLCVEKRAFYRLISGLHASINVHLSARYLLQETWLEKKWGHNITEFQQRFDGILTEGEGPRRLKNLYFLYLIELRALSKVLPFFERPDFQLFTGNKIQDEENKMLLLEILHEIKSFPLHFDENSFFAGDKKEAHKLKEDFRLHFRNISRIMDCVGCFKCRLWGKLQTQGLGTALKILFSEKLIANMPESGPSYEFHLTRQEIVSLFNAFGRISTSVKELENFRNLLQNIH", "test": "fluorescence-based ERO1α activity assay", "type": "biochemical", "conditions": "read-out: IC50 (ERO1α activity); mean ± SD, n = 3"}, "Amplex Red assay": {"test": "Amplex Red assay", "type": "biochemical", "conditions": "Figure 1M, concentration not given"}, "mouse platelets [1]": {"test_system": "mouse platelets", "test": "Flow cytometry of P-selectin exposure and αIIbβ3 integrin activation", "type": "cell-based", "procedure,_shortened": "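Washed mouse platelets (2 × 10^8/mL in HEPES-Tyrode; C57BL/6 or Ero1α/β-null) were pretreated 20 min at 37°C with 0.1% DMSO vehicle or test compound. Agonist was added for 5 min at 37°C. Cells were stained 15 min with labelled anti-P-selectin or JON/A (activated αIIbβ3) and read by flow cytometry as geometric mean fluorescence intensity.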"}, "mouse platelets [2]": {"test_system": "mouse platelets", "test": "Detection of intracellular ROS", "type": "cell-based", "conditions": "5 μM", "procedure,_shortened": "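Platelets from C57BL/6, WT control or Ero1α/β CKO mice were pretreated 20 min at 37°C with or without 0.1% DMSO vehicle or test compound. They were loaded with 1 μM DCF for 10 min, then stimulated 5 min with thrombin or CRP, or left unstimulated. DCF fluorescence was read by flow cytometry.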"}, "mouse platelets [3]": {"test_system": "mouse platelets", "test": "Analysis of cell viability", "type": "cell-based", "conditions": "5 μM; incubation 20 minutes to 24 hours", "procedure,_shortened": "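Platelets were isolated from ACD blood of C57BL/6, WT control or Ero1α/β CKO mice (8–12 weeks) and washed in HEPES-Tyrode buffer at 2 × 10^8 cells/mL. They were incubated at 37°C with vehicle (0.1% DMSO) or test compound for various times. Cells were then labelled with FITC-annexin V for 20 min and read by flow cytometry.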"}, "mouse platelets [4]": {"test_system": "mouse platelets", "test": "Ca2+ mobilization", "type": "cell-based", "conditions": "thrombin, A23187 or thapsigargin", "procedure,_shortened": "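Mouse platelets were preincubated 20 min with vehicle (0.1% DMSO) or test compound, then loaded with FLIPR Ca2+ 5 dye for 30 min at 37°C in the dark. Release was triggered by 0.02 U/mL thrombin, 0.5 μM A23187 or 5 μM thapsigargin, and influx by adding 2 mM CaCl2. Fluorescence was read at ex 485/em 525 nm and reported as area under the curve (RFU).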"}, "pancreatic islet cells": {"test_system": "pancreatic islet cells", "test": "Glucose-stimulated insulin secretion and insulin content", "type": "cell-based, mouse", "conditions": "1 or 5 μM; high glucose (16.7 mM)", "procedure,_shortened": "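Islets were isolated by bile-duct perfusion of type V collagenase (0.45 mg/mL), handpicked and cultured overnight in RPMI/10% FCS. They were exposed 3 h in KRBH (pH 7.4) to 2.8 mM or 16.7 mM glucose, ± vehicle (0.1% DMSO) or 1 or 5 μM test compound. Ten islets per group then had 1 h in low glucose, then 1 h at 37°C under the same conditions, in technical duplicates. Supernatant insulin and acid-ethanol-extracted content were measured by ELISA.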"}, "C57BL/6 mice [5]": {"test_system": "C57BL/6 mice", "test": "Ex vivo platelet activation after intravenous injection", "type": "in vivo, mouse", "conditions": "iv 0.3 μg/g BW; blood collected 10 min later", "procedure,_shortened": "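C57BL/6 mice (8–12 weeks, both sexes) received iv vehicle (1% DMSO in saline) or test compound at 0.3 μg/g BW. Blood was drawn 10 min later and washed platelets were isolated. Platelets were stimulated with agonist for 5 min at 37°C and stained 15 min for P-selectin and activated αIIbβ3 (JON/A). Flow cytometry read-out was geometric mean fluorescence intensity.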"}, "C57BL/6 mice [6]": {"test_system": "C57BL/6 mice", "test": "Intravital microscopy, laser-induced cremaster arteriolar injury", "type": "in vivo, mouse", "conditions": "iv 0.3 μg/g BW 10 min before IVM", "procedure,_shortened": "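Male mice (8–12 weeks) were anaesthetised with ketamine/xylazine ip. The cremaster was exteriorised and superfused with 37°C bicarbonate-buffered saline. Vehicle (1% DMSO) or test compound (0.3 μg/g BW) was given iv, and 10 min later DyLight 649 anti-CD42c (0.1 μg/g BW) was given. Laser ablation injured 3–4 arterioles per mouse. Median integrated platelet fluorescence was tracked over time, using […] per group.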"}, "C57BL/6 mice [7]": {"test_system": "C57BL/6 mice", "test": "FeCl3-induced carotid arterial thrombosis", "type": "in vivo, mouse", "conditions": "for time to occlusion (TTO): iv 0.3 μg/g BW", "procedure,_shortened": "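Male and female mice, 8–12 weeks, were anaesthetised with ip ketamine/xylazine. A 2 × 2 mm filter disc carrying 1.2 μL of 7 or 10% FeCl3 was placed on the carotid artery for 2 min. Flow was monitored by Doppler flow meter. TTO was the time from disc removal to stable occlusion (no flow for 5 min).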"}, "C57BL/6 mice [8]": {"test_system": "C57BL/6 mice", "test": "tMCAO-induced ischemic stroke", "type": "in vivo, mouse", "conditions": "iv 0.3 μg/g BW after 1 h tMCAO; 23 h reperfusion", "procedure,_shortened": "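Male mice, 10–12 weeks, were anaesthetised with 1.2%–1.5% isoflurane in oxygen and given buprenorphine-ER 0.1 μg/g ip. After 1 h MCA occlusion the filament was withdrawn to restore flow. Vehicle (1% DMSO) or test compound was then given iv. After 23 h reperfusion, Bederson score, grip strength and infarct volume were assessed.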"}, "[9]": {"conditions": "at concentrations required to reduce ERO1α activity; cited from earlier work"}},
  "data": [
    {"smiles": "O=C(O)c1cc(N2N=C(C(F)(F)F)/C(=C/c3ccc(-c4ccccc4)o3)C2=O)ccc1Cl", "note": "[EN460]", "values": [
      {"measurement": "IC50", "setting": "Recombinant human ERO1α", "result": "5.5 ± 1.6", "unit": "µM"},
      {"measurement": "inhibition of H2O2 activity", "setting": "Amplex Red assay", "result": "inhibits H2O2 activity"},
      {"measurement": "P-selectin exposure and αIIbβ3 integrin activation", "setting": "mouse platelets [1]; 1-5 µM, low agonist: 0.01 U/mL thrombin, 0.025 μg/mL CRP, 0.5 μM U46619, 0.5 μM A23187, concentration-dependent", "result": "inhibited"},
      {"measurement": "P-selectin exposure and αIIbβ3 integrin activation", "setting": "mouse platelets [1]; 2.5 or 5 μM, high agonist: thrombin 0.1 U/mL or CRP 0.2 μg/mL, weaker effect", "result": "still observed"},
      {"measurement": "P-selectin exposure and αIIbβ3 integrin activation in resting platelets", "setting": "mouse platelets [1]; M6766 5 μM, EN460 2.5 or 5 μM, no agonist", "result": "appeared to enhance both events"},
      {"measurement": "agonist-induced DCF signal (ROS)", "setting": "mouse platelets [2]; after thrombin", "result": "reduced the signal"},
      {"measurement": "ROS production in resting platelets", "setting": "mouse platelets [2]; no agonist", "result": "moderately increased ROS production"},
      {"measurement": "annexin V binding (platelet viability)", "setting": "mouse platelets [3]", "result": "markedly increased annexin V binding within 20 min"},
      {"measurement": "Ca2+ release and influx", "setting": "mouse platelets [4]; 0.25 or 0.5 μM", "result": "no or minimal inhibition"},
      {"measurement": "Ca2+ release and influx", "setting": "mouse platelets [4]; 1 or 2.5 μM", "result": "significantly reduced both Ca^2+ release and influx"},
      {"measurement": "insulin secretion or content", "setting": "pancreatic islet cells", "result": "did not reduce insulin secretion or content"},
      {"measurement": "P-selectin exposure and αIIbβ3 integrin activation following thrombin stimulation (ex vivo)", "setting": "C57BL/6 mice [5]", "result": "moderate but significant reduction"},
      {"measurement": "initial platelet adhesion at sites of laser injury", "setting": "C57BL/6 mice [6]", "result": "without affecting initial platelet adhesion"},
      {"measurement": "platelet accumulation at sites of laser injury", "setting": "C57BL/6 mice [6]", "result": "significantly inhibited platelet accumulation"},
      {"measurement": "carotid arterial thrombosis (time to occlusion)", "setting": "C57BL/6 mice [7]; 0.1 μg/g BW, 7% FeCl3", "result": "did not inhibit carotid arterial thrombosis"},
      {"measurement": "time to occlusion (TTO)", "setting": "C57BL/6 mice [7]; 7% FeCl3", "result": "significantly prolonged the time to occlusion"},
      {"measurement": "time to occlusion (TTO)", "setting": "C57BL/6 mice [7]; 10% FeCl3", "result": "did not affect TTO"},
      {"measurement": "Bederson score", "setting": "C57BL/6 mice [8]", "result": "decreased the Bederson score"},
      {"measurement": "grip strength", "setting": "C57BL/6 mice [8]", "result": "increased grip strength"},
      {"measurement": "infarct volume", "setting": "C57BL/6 mice [8]", "result": "significantly reduced infarct volume"},
      {"measurement": "thiol reactivity", "setting": "[9]", "result": "exhibits thiol reactivity"}
    ]}
  ]
}
